# How the values were obtained:
# Klebsiella pneumoniae [1] = test: Antibacterial activity against ESBL positive Klebsiella pneumoniae ATCC 700603 after 24 hrs by resazurin dye based microdilution assay; type: functional; settings: Klebsiella pneumoniae, 700603, 24 h
# Summary of the method: (§1)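 MIC taken as the lowest concentration giving visible inhibition and/or by resazurin (1 mg/mL). Gentamicin was the control. Run in duplicate, repeated at least three times.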
# Klebsiella pneumoniae [2] = test: Antibacterial activity against carbapenemase positive Klebsiella pneumoniae BAA 1705 after 24 hrs by resazurin dye based microdilution assay; type: functional; settings: BAA 1705, 24 h; summary of the method: as §1
# Leishmania panamensis = test: Antileshmanial activity against EpiR/GFP fused Leishmania panamensis MHOM/CO/87/UA140 intracellular amastigotes infected in human […] cells after 72 hrs by flow cytometric method; type: functional, cell-based; settings: MHOM/CO/87/UA140, 72 h
# Summary of the method: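 PMA-treated U-937 cells (3 × 10^5 cells/mL) infected with stationary-phase GFP L. panamensis promastigotes (15:1), 3 h at 34 °C, then washed. After 24 h, compounds added at 50, 12.5, 3.125 and 0.78 µg/mL for 72 h at 37 °C. EC50 by Probit; triplicate, two experiments.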
# Candida albicans [3] = test: Antifungal activity against Candida albicans ATCC 10231 incubated for 48 hrs under dark condition by broth microdilution method; type: functional; settings: ATCC 10231, 48 h
# Summary of the method: (§2)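 CLSI M27-A3 broth microdilution in RPMI-1640, DMSO ≤1%, compounds at 250-0.98 µg/mL final. Inoculum 1-5 × 10^3 CFU/mL. Incubated 48 h at 30 °C in a moist dark chamber, read at OD405. MIC80 and MIC50 taken from % inhibition dose-response curves (mean ± SEM, triplicate). Amphotericin B was the positive control.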
# Cryptococcus neoformans [4] = test: Antifungal activity against Cryptococcus neoformans ATCC 32264 incubated for 48 hrs under dark condition by broth microdilution method; type: functional; settings: ATCC 32264, 48 h; summary of the method: as §2
# Candida albicans [5] = test: Growth inhibition of Candida albicans ATCC 10231 at 250 ug/ml incubated for 48 hrs under dark condition by broth microdilution method relative to control; type: functional; settings: ATCC 10231, 48 h, read-out: GI
# Summary of the method: (§3)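 CLSI M27-A3 broth microdilution in RPMI-1640, DMSO ≤1%. Inoculum 1-5 × 10^3 CFU/mL. Incubated 48 h at 30 °C, dark. % inhibition = 100 − (OD405 test − sterility control)/(OD405 growth control − sterility control), with growth and sterility control wells. Triplicate.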
# Candida albicans [6] = test: Growth inhibition of Candida albicans ATCC 10231 at 125 ug/ml incubated for 48 hrs under dark condition by broth microdilution method relative to control; type: functional; settings: ATCC 10231, 48 h, read-out: GI; summary of the method: as §3
# Candida albicans [7] = test: Growth inhibition of Candida albicans ATCC 10231 at 62.5 ug/ml incubated for 48 hrs under dark condition by broth microdilution method relative to control; type: functional; settings: ATCC 10231, 48 h, read-out: GI; summary of the method: as §3
# Candida albicans [8] = test: Growth inhibition of Candida albicans ATCC 10231 at 31.25 ug/ml incubated for 48 hrs under dark condition by broth microdilution method relative to control; type: functional; settings: ATCC 10231, 48 h, read-out: GI; summary of the method: as §3
# Candida albicans [9] = test: Growth inhibition of Candida albicans ATCC 10231 at 15.62 ug/ml incubated for 48 hrs under dark condition by broth microdilution method relative to control; type: functional; settings: ATCC 10231, 48 h, read-out: GI; summary of the method: as §3
# Candida albicans [10] = test: Growth inhibition of Candida albicans ATCC 10231 at 7.8 ug/ml incubated for 48 hrs under dark condition by broth microdilution method relative to control; type: functional; settings: ATCC 10231, 48 h, read-out: GI; summary of the method: as §3
# Candida albicans [11] = test: Growth inhibition of Candida albicans ATCC 10231 at 3.4 ug/ml incubated for 48 hrs under dark condition by broth microdilution method relative to control; type: functional; settings: ATCC 10231, 48 h, read-out: GI
# Cryptococcus neoformans [12] = test: Growth inhibition of Cryptococcus neoformans ATCC 32264 at 250 ug/ml incubated for 48 hrs under dark condition by broth microdilution method relative to control; type: functional; settings: ATCC 32264, 48 h, read-out: GI; summary of the method: as §3
# Cryptococcus neoformans [13] = test: Growth inhibition of Cryptococcus neoformans ATCC 32264 at 125 ug/ml incubated for 48 hrs under dark condition by broth microdilution method relative to control; type: functional; settings: ATCC 32264, 48 h, read-out: GI; summary of the method: as §3
# Cryptococcus neoformans [14] = test: Growth inhibition of Cryptococcus neoformans ATCC 32264 at 62.5 ug/ml incubated for 48 hrs under dark condition by broth microdilution method relative to control; type: functional; settings: ATCC 32264, 48 h, read-out: GI; summary of the method: as §3
# Cryptococcus neoformans [15] = test: Growth inhibition of Cryptococcus neoformans ATCC 32264 at 31.25 ug/ml incubated for 48 hrs under dark condition by broth microdilution method relative to control; type: functional; settings: ATCC 32264, 48 h, read-out: GI; summary of the method: as §3
# Cryptococcus neoformans [16] = test: Growth inhibition of Cryptococcus neoformans ATCC 32264 at 15.62 ug/ml incubated for 48 hrs under dark condition by broth microdilution method relative to control; type: functional; settings: ATCC 32264, 48 h, read-out: GI; summary of the method: as §3
# Cryptococcus neoformans [17] = test: Growth inhibition of Cryptococcus neoformans ATCC 32264 at 7.8 ug/ml incubated for 48 hrs under dark condition by broth microdilution method relative to control; type: functional; settings: ATCC 32264, 48 h, read-out: GI; summary of the method: as §3
# Cryptococcus neoformans [18] = test: Growth inhibition of Cryptococcus neoformans ATCC 32264 at 3.4 ug/ml incubated for 48 hrs under dark condition by broth microdilution method relative to control; type: functional; settings: ATCC 32264, 48 h, read-out: GI
# Staphylococcus aureus [19] = test: Antibacterial activity against methicillin-sensitive Staphylococcus aureus ATCC 25923 after 24 hrs by resazurin dye based microdilution assay; type: functional; settings: ATCC 25923, 24 h; summary of the method: as §1
# Staphylococcus aureus [20] = test: Antibacterial activity against methicillin-resistant Staphylococcus aureus ATCC 43300 after 24 hrs by resazurin dye based microdilution assay; type: functional; settings: ATCC 43300, 24 h
# Summary of the method: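 Broth microdilution in Mueller Hinton broth, inoculum 5 × 10^5 – 8 × 10^5. Compound stocks diluted in MHB with 5% DMSO and 0.1% Tween 80. Incubation 24 h at 35-37 °C. MIC is the lowest concentration with visible growth inhibition and/or by resazurin (1 mg/mL) read-out. Gentamicin as control. Run in duplicate, replicated at least three times.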
# Staphylococcus aureus [21] = test: Antibacterial activity against vancomycin-intermediate Staphylococcus aureus after 24 hrs by resazurin dye based microdilution assay; type: functional; summary of the method: as §1
# Escherichia coli = test: Antibacterial activity against Escherichia coli ATCC 25922 after 24 hrs by resazurin dye based microdilution assay; type: functional; settings: ATCC 25922, 24 h; summary of the method: as §1
# Pseudomonas aeruginosa = test: Antibacterial activity against Pseudomonas aeruginosa ATCC 27853 after 24 hrs by resazurin dye based microdilution assay; type: functional; settings: ATCC 27853, 24 h; summary of the method: as §1
# Neisseria gonorrhoeae = test: Antibacterial activity against beta lactamase positive Neisseria gonorrhoeae ATCC 31426 by oxidase test; type: functional
# Summary of the method: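 Agar dilution MIC on GC agar with 1% isovitalex containing increasing compound concentrations. Plates inoculated with about 1×10^4 CFU (5 µL). MIC is the lowest concentration that inhibited growth, with growth confirmed by oxidase test. Run in duplicate, repeated at least three times.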
# Plasmodium falciparum = test: Antiplasmodial activity against chloroquine-sensitive Plasmodium falciparum 3D7 assessed as reduction in parasitic LDH activity after 48 hrs by Malstat reagent based […] method; type: functional; settings: 3D7, 48 h
# Summary of the method: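 Unsynchronized P. falciparum 3D7 at 0.5% parasitemia and 1% hematocrit in RPMI with 3% Albumax II. Exposed to 100, 25, 6.25 and 1.56 µg/mL for 48 h at 37 °C under 90% N2/5% CO2/5% O2. After three freeze-thaw cycles, LDH measured with Malstat and NBT/PES, 1 h in the dark, read at 650 nm. IC50 by Probit; triplicate, ≥2 experiments.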
# U-937 = test: Cytotoxicity against human U937 cells after 72 hrs by MTT assay; type: cell-based; settings: u-937, 72 h
# Summary of the method: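 Exponentially growing U-937 at 1 × 10^5 cells/mL in RPMI-1640 with 10% FBS were exposed to 200, 50, 12.5 and 3.125 µg/mL for 72 h at 37 °C, 5% CO2. MTT for 3 h, stopped with isopropanol/SDS, formazan read at 570 nm, blank-corrected. LC50 by Probit from % viability against untreated cells. Triplicate, at least two independent experiments.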
# Trypanosoma cruzi = test: Antitrypanosomal activity against Trypanosoma cruzi Tulahuen intracellular amastigote harboring LacZ infected in human U937 cells after 72 hrs by CPRG/Nonidet reagent based spectrophotometric method; type: functional, cell-based; settings: U-937, 72 h
# Summary of the method: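 U-937 cells at 2.5 × 10^5 cells/mL in RPMI-1640 with 10% serum and 0.1 µg/mL PMA were infected with β-galactosidase-transfected Tulahuen epimastigotes at 5 parasites per cell. Infected cells were exposed to 50, 12.5, 3.125 and 0.78 µg/mL for 72 h. CPRG (100 uM) and 0.1% Nonidet P-40 were added for 3 h, read at 570 nm. EC50 by Probit. Triplicate, at least two experiments; benznidazole as reference.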
compound,measurement,setting,value
CC(=O)N1N=C(c2ccc(Br)cc2)CC1c1cccc(Nc2ccnc3cc(Cl)ccc23)c1 (stereo not given),MIC,Klebsiella pneumoniae [1],> 1000 µg/mL
same,MIC,Klebsiella pneumoniae [2],> 1000 µg/mL
same,EC50,Leishmania panamensis,3.66 µg/mL
same,MIC50,Candida albicans [3],≥ 250 µg/mL
same,MIC80,Candida albicans [3],≥ 250 µg/mL
same,MIC50,Cryptococcus neoformans [4],250 µg/mL
same,MIC80,Cryptococcus neoformans [4],≥ 250 µg/mL
same,inhibition of growth at 250 µg/mL,Candida albicans [5],29.9%
same,inhibition of growth at 125 µg/mL,Candida albicans [6],27.9%
same,inhibition of growth at 62.5 µg/mL,Candida albicans [7],19.1%
same,inhibition of growth at 31.25 µg/mL,Candida albicans [8],15.7%
same,inhibition of growth at 15.62 µg/mL,Candida albicans [9],15%
same,inhibition of growth at 7.8 µg/mL,Candida albicans [10],13.9%
same,inhibition of growth at 3.4 µg/mL,Candida albicans [11],13.7%
same,inhibition of growth at 250 µg/mL,Cryptococcus neoformans [12],71.2%
same,inhibition of growth at 125 µg/mL,Cryptococcus neoformans [13],48.4%
same,inhibition of growth at 62.5 µg/mL,Cryptococcus neoformans [14],23.6%
same,inhibition of growth at 31.25 µg/mL,Cryptococcus neoformans [15],19.6%
same,inhibition of growth at 15.62 µg/mL,Cryptococcus neoformans [16],18.3%
same,inhibition of growth at 7.8 µg/mL,Cryptococcus neoformans [17],16.9%
same,inhibition of growth at 3.4 µg/mL,Cryptococcus neoformans [18],15.4%
same,MIC,Staphylococcus aureus [19],> 1000 µg/mL
same,MIC,Staphylococcus aureus [20],> 1000 µg/mL
same,MIC,Staphylococcus aureus [21],> 1000 µg/mL
same,MIC,Escherichia coli,> 1000 µg/mL
same,MIC,Pseudomonas aeruginosa,> 1000 µg/mL
same,MIC,Neisseria gonorrhoeae,> 1000 µg/mL
same,EC50,Plasmodium falciparum,50.1 µg/mL
same,LC50,U-937,10.2 µg/mL
same,EC50,Trypanosoma cruzi,3.7 µg/mL
CC(=O)N1N=C(c2ccccc2)CC1c1cccc(Nc2ccnc3cc(Cl)ccc23)c1 (stereo not given),MIC,Klebsiella pneumoniae [1],> 1000 µg/mL
same,MIC,Klebsiella pneumoniae [2],> 1000 µg/mL
same,EC50,Leishmania panamensis,3.67 µg/mL
same,MIC50,Candida albicans [3],250 µg/mL
same,MIC80,Candida albicans [3],≥ 250 µg/mL
same,MIC50,Cryptococcus neoformans [4],250 µg/mL
same,MIC80,Cryptococcus neoformans [4],≥ 250 µg/mL
same,inhibition of growth at 250 µg/mL,Candida albicans [5],53.3%
same,inhibition of growth at 125 µg/mL,Candida albicans [6],27.5%
same,inhibition of growth at 62.5 µg/mL,Candida albicans [7],23.1%
same,inhibition of growth at 31.25 µg/mL,Candida albicans [8],21.2%
same,inhibition of growth at 15.62 µg/mL,Candida albicans [9],19.8%
same,inhibition of growth at 7.8 µg/mL,Candida albicans [10],10.5%
same,inhibition of growth at 3.4 µg/mL,Candida albicans [11],5.28%
same,inhibition of growth at 250 µg/mL,Cryptococcus neoformans [12],69.2%
same,inhibition of growth at 125 µg/mL,Cryptococcus neoformans [13],41.9%
same,inhibition of growth at 62.5 µg/mL,Cryptococcus neoformans [14],12.8%
same,inhibition of growth at 31.25 µg/mL,Cryptococcus neoformans [15],12.3%
same,inhibition of growth at 15.62 µg/mL,Cryptococcus neoformans [16],12.2%
same,inhibition of growth at 7.8 µg/mL,Cryptococcus neoformans [17],8.77%
same,inhibition of growth at 3.4 µg/mL,Cryptococcus neoformans [18],0%
same,MIC,Staphylococcus aureus [19],> 1000 µg/mL
same,MIC,Staphylococcus aureus [20],> 1000 µg/mL
same,MIC,Staphylococcus aureus [21],> 1000 µg/mL
same,MIC,Escherichia coli,> 1000 µg/mL
same,MIC,Pseudomonas aeruginosa,> 1000 µg/mL
same,MIC,Neisseria gonorrhoeae,> 1000 µg/mL
same,EC50,Plasmodium falciparum,12.7 µg/mL
same,LC50,U-937,5.8 µg/mL
same,EC50,Trypanosoma cruzi,4.26 µg/mL

# Source: ChEMBL document CHEMBL4038284, “Synthesis of novel quinoline-based 4,5-dihydro-1H-pyrazoles as potential anticancer, antifungal, antibacterial and antiprotozoal agents” (Eur J Med Chem, 2017)
